What is called pKi is the Ki on a negative log10 scale, so that one unit is a factor of ten. Low values mean a high Ki, high ones a low Ki.

In ChEMBL document CHEMBL1151925, “Design and synthesis of enediyne-peptide conjugates and their inhibiting activity against chymotrypsin” (Bioorg Med Chem, 2009) one finds Activity and Ki data, which are given here for 6 molecules.

pKi: −log10 of the molar value. Active and inactive are the calls of the source. No cut-off for these calls is given here.

Test [1] in a line: Inhibition of alpha-chymotrypsin assessed as decrease in proteolysis of BSA at 1 mg/ml after 60 mins by SDS-PAGE. In outline:
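Chymotrypsin digestion of BSA (1 mg/ml stock) in 0.01 M phosphate buffer at 38 °C, with free enzyme or enzyme preincubated with inhibitor. Digestion fragments resolved by SDS–PAGE with Coomassie Brilliant Blue staining. Loss of the intact BSA band and appearance of hydrolysed fragments were scored.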

The nature of test [2]: Inhibition of alpha-chymotrypsin assessed as decrease in proteolysis of BSA at 93 uM to 372 uM by Lowry method. A digest of the protocol: (§1)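 BSA (1 mg/ml stock) in 0.01 M phosphate buffer digested with chymotrypsin (1 mg/ml solution) at 38 °C for a set time, free enzyme or enzyme preincubated with inhibitor at three concentrations. Undigested BSA precipitated with 4% trichloroacetic acid and removed by centrifugation. Hydrolysed products in the supernatant quantified by Lowry method and compared with the uninhibited control.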

Test [3] in a line: Inhibition of alpha-chymotrypsin assessed as decrease in proteolysis of BSA at 10.23 uM to 40.9 uM by Lowry method. A digest of the protocol: as §1
Test [4] in a line: Inhibition of alpha-chymotrypsin assessed as decrease in proteolysis of BSA at 4.6 uM to 7.7 uM by Lowry method. A digest of the protocol:
as §1

Test [5] can be described thus: Inhibition of alpha-chymotrypsin by Lineweaver-Burke plot analysis. A digest of the protocol: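 Chymotrypsin kinetics followed by UV-vis using N-benzoyl tyrosine ethyl ester substrate at 169–340 µM in 80 mM Tris HCl, pH 7.8, with CaCl2. Inhibitor varied across several concentrations. Reciprocal initial rate plotted against reciprocal substrate concentration (Lineweaver–Burk) to assign inhibition type and derive Ki.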

Test [6] can be described thus: Inhibition of alpha-chymotrypsin assessed as decrease in proteolysis of BSA at 5.9 uM to 35 uM by Lowry method. A digest of the protocol: as §1
Test [7] is described as follows: Inhibition of alpha-chymotrypsin assessed as decrease in proteolysis of BSA at 80 uM to 320 uM by Lowry method. A digest of the protocol: as §1
Test [8] is described as follows: Inhibition of alpha-chymotrypsin assessed as decrease in proteolysis of BSA at 8.5 uM to 34 uM by Lowry method. A digest of the protocol:
as §1

Take `CC(C)(C)OC(=O)N[C@@H](Cc1ccccc1)C(=O)OCC(=O)N1CCCCC1`: the outcome in test [1] and in test [2] was inactive.

Take `CC(C)(C)OC(=O)N[C@@H](Cc1ccccc1)C(=O)OCC(=O)N1CC#C/C=C\C#CCC1`: the result in test [3] and in test [1] was Active.

Take `CC(C)(C)OC(=O)N[C@@H](Cc1ccccc1)C(=O)N1CC#Cc2ccccc2C#CCC1`: the outcome in test [1] and in test [4] was Active. The pKi in test [5] is 5.52.

Regarding `CC(C)(C)OC(=O)N[C@@H](Cc1ccccc1)C(=O)OCC(=O)N1CC#Cc2ccccc2C#CCC1`, the result in test [1] and in test [6] was Active. Besides, in test [5], the pKi is 4.52.

Turning to `CC(C)(C)OC(=O)N[C@@H](Cc1ccccc1)C(=O)N1CCc2ccccc2C1`, the outcome in test [1] and in test [7] was inactive.

As to `C[C@H](NC(=O)OC(C)(C)C)C(=O)N[C@@H](Cc1ccccc1)C(=O)NCCC#Cc1ccccc1C#CC=O`, the outcome in test [1] and in test [8] was Active. In test [5], this molecule gave a pKi of 4.92.
